Screening data deposited in PubChem BioAssay by Broad Institute.
ALR inh = inhibitors of human sulfhydryl oxidase ALR; P55789; purified ALR, DTT oxidation, H2O2 HRP-luminol luminescence; inhibition, % (test concentration not listed); actives 3.8% (n = 290,000); AID 485317;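 active means mean replicate inhibition above about 79%, with every replicate also reaching it, limit read from the data; inconclusive means only one of the two criteria met; inactive means mean below limit and not every replicate reaching it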
Target sequence (P55789 whole entry, looked up): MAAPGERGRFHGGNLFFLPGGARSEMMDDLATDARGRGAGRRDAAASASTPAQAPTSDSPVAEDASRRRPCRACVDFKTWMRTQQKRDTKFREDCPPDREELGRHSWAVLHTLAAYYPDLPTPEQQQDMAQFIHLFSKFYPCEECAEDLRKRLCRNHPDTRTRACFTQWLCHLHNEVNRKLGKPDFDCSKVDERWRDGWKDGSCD
Rtt109 HAT inh = inhibitors of Candida albicans Rtt109/Vps75 histone acetyltransferase; purified Rtt109/Vps75, ThioGlo CoA-SH fluorescence, 4 h; inhibition, % at 34.9 µM; actives 0.16% (n = 330,000); AID 540336;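 active means inhibition of at least 50% in every replicate; inconclusive means best replicate reaches 50% inhibition but some replicates fall short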
Target sequence (Q5AAJ8 whole entry, looked up): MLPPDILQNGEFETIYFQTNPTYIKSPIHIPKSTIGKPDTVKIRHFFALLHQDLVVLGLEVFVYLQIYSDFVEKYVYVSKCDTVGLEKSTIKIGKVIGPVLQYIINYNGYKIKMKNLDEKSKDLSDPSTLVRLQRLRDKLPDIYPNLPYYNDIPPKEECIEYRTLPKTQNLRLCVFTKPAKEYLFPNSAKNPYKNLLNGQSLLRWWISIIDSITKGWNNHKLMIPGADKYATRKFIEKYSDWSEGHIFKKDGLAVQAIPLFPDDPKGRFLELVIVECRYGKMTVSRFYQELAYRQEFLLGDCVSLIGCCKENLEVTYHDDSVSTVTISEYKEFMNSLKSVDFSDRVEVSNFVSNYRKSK
DYRK1A inh = inhibitors of rat Dyrk1A kinase; actives 0.43% (n = 310,000); Q63470; inhibition, % at 12.5 µM; ADP-Glo luminescence, NFATc1 peptide; in the data active means inhibition above about 50%
CAL PDZ FP-1 = human CAL PDZ-peptide interaction inhibition; inhibition, % at 20 µM; purified CAL PDZ, TMR-peptide fluorescence polarization, 1 h; actives 0.02% (n = 330,000);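 active means highest replicate inhibition of at least 40%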
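Material: tagged CAL PDZ domain; buffer or medium: 25 mM sodium phosphate pH 7.4, 150 mM NaCl, TCEP, IgG, Thesit; compound dosing: single point, 20 µM; schedule: 1 h incubation at room temperature before polarization reading; measured by: FP readout, S and P plane fluorescence; read-out basis: percent inhibition from loss of millipolarization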
CAL PDZ FP-2 = CAL PDZ (human) peptide binding inhibition | Q9HD26 | purified CAL PDZ, TMR-peptide fluorescence polarization, 1 h | inhibition, % at 24.9 µM | actives 0.92% (n = 300,000) | AID 602252;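 active means mean inhibition of at least 30% with at least half of replicates also reaching 30%; inconclusive means no clear call, values can overlap the other calls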
Large screens that a line does not name were inactive. This is a sample that favours compounds with a hit; in the whole collection about 4.3% have one here.

Cc1ccc(C(=O)N2CCN=C2SCc2ccc([N+](=O)[O-])cc2)cc1C	ALR inh 99.2
O=C1Cc2cc(S(=O)(=O)NCc3ccc(F)cc3)ccc2N1	none (no result: CAL PDZ FP-2)
CCCCn1c(N)c(N(CC(C)C)C(=O)CSCC(=O)Nc2ccc(OC)cc2)c(=O)[nH]c1=O	none
Nc1ccc2c(=O)[nH][nH]c(=O)c2c1	none (no result: ALR inh)
Cc1cc(-c2n[nH]c(=S)n2/N=C/c2ccc(Br)s2)n[nH]1	ALR inh 96.7
COc1ccc(NC2CCCN(C(=O)c3cccnc3)C2)cc1 (stereo not drawn)	ALR inh 97
COc1cccc(-c2nc(CS(=O)(=O)CC(=O)NCc3ccc4c(c3)OCO4)c(C)o2)c1	ALR inh 95
CCN(CC)S(=O)(=O)c1ccc(C(=O)OCn2c(SC)nnc(C)c2=O)cc1	none
Cc1ccc(-c2ccc(S(=O)(=O)Nc3cccnc3)cc2)cc1	none
Cc1cc(C)cc(N(C(=O)CNC(=O)c2ccco2)C(C(=O)NC2CCCCC2)c2cccnc2)c1 (stereo not drawn)	none
CC(=O)Oc1ccc(Nc2ccccc2)cc1	ALR inh 99
Cc1noc(NS(=O)(=O)c2ccc(NC(=O)CSc3nnc(-c4ccccc4)n3C3CCCCC3)cc2)c1C	ALR inh 98 (no result: CAL PDZ FP-2)
CC(=O)Nc1ccc(S(=O)(=O)N(C)CC(=O)OCC(=O)N2CC(C)OC(C)C2)cc1 (stereo not drawn)	Rtt109 HAT inh inconclusive
CCCn1c(SCC(=O)Nc2ccccc2Cl)nc(O)cc1=O	none (no result: ALR inh)
O=C(O)c1ccccc1CSc1nnnn1-c1ccccc1	CAL PDZ FP-2 81 (no result: CAL PDZ FP-1)
CCN1CCSc2ccc(C(=O)NCc3cccc(F)c3)cc21	ALR inh 98.6
Cc1cc(NC2CCCC2)n2nc(C)c(-c3ccccc3)c2n1	CAL PDZ FP-2 31.9
CC1(C)CC2(CC(c3ccccc3F)c3ccc(O)c(O)c3O2)NC(=S)N1 (stereo not drawn)	ALR inh 99, Rtt109 HAT inh 175
O=C(CN1CCN(S(=O)(=O)c2ccc(F)cc2)CC1)c1ccc(O)c(O)c1	none (no result: ALR inh)
CS(=O)(=O)Oc1ccc(/C=C2\C(=N)N3N=C(CC(=O)N4CCOCC4)SC3=NC2=O)cc1Cl	ALR inh 82
c1ccc2sc(NCC3CCCO3)nc2c1 (stereo not drawn)	none (no result: CAL PDZ FP-2)
Cn1c(=O)[nH]c(=O)c2c1nc(N1CCCCC1)n2CC(O)COc1ccccc1 (stereo not drawn)	none
COCc1[nH][nH]c(=O)c1C=Nc1ccc(Oc2ccccc2)cc1	ALR inh 98.7
Cc1ccc(-c2nc(=S)c3c(n2Cc2cccnc2)CC(C)(C)OC3)cc1	none (no result: CAL PDZ FP-2)
COc1ccc(-n2nnnc2SCC(=O)Nc2cccc(NC(C)=O)c2)cc1OC	ALR inh 99
O=S(=O)(c1ccccc1)c1nc(-c2ccco2)oc1N1CCCCC1	CAL PDZ FP-2 42.4 (no result: ALR inh)
S=C(NCCCN1CCOCC1)Nc1ccc(-c2nc3ccccc3[nH]2)cc1	ALR inh 98
CC(=O)c1sc(NC(=O)CCCc2nc3ccccc3c(=O)[nH]2)nc1-c1ccccc1	CAL PDZ FP-2 52 (no result: DYRK1A inh)
CC(C)COP(=O)(c1ccc(N(C)C)cc1)C(O)c1ccc(N(C)C)cc1 (stereo not drawn)	ALR inh 98
COc1ccc(CCNC(=O)c2ccc(Br)cc2)cc1	CAL PDZ FP-2 41.8 (no result: CAL PDZ FP-1)
CC1(C)Cc2c(sc3[nH]c(=S)n(Cc4ccco4)c(=O)c23)CO1	ALR inh 98.3 (no result: DYRK1A inh)
CC(C)OP(=O)(c1ccc(N(C)C)cc1)C(O)c1ccc(N(C)C)cc1 (stereo not drawn)	ALR inh 98
COc1ccccc1N1CC(C(=O)Nc2nnc(SCc3cccnc3)s2)CC1=O (stereo not drawn)	ALR inh 88
O=C1NC(=Nc2cccc([N+](=O)[O-])c2)SC1(CO)CO	none
Cc1cc(C(=O)CCl)c(C)n1Cc1ccco1	ALR inh 96.8
O=C(CSC1=NCCS1)Nc1cccc(F)c1	ALR inh 99
O=C(CSc1nc2ccccc2[nH]1)Nc1c(F)c(F)c(F)c(F)c1F	none
COc1ccc(-c2nc(-c3ccccn3)ncc2S(C)(=O)=O)cc1	none
O=c1sc(Nc2ccccc2)nc2ccccc12	none
CCCn1nc(NS(=O)(=O)c2cccc3nonc23)c2cc3ccccc3nc21	ALR inh 99.0
COc1ccc(NC(=O)CCOc2ccc(C)cc2)c(OC)c1	none
CCc1ccccc1N(CC(=O)NC1CCCCC1)C(=O)CNC(=O)c1ccco1	none
S=C1CCSc2ccc(Cl)cc2N1	none (no result: ALR inh)
Cc1nc2sccn2c(=O)c1S(=O)(=O)NCC(C)c1ccccc1 (stereo not drawn)	none (no result: CAL PDZ FP-2)
COc1ccc(/C=C(\NC(=O)c2ccccc2)C(=O)OCC2CCCN3CCCCC23)cc1OC (stereo not drawn)	none
CCCNC(=O)CS(=O)Cc1nc(-c2ccc(OC)cc2)oc1C (stereo not drawn)	ALR inh 99
CCCN(C(=O)CSc1n[nH]c(-c2ccc(OC)cc2)n1)c1c(N)n(Cc2ccccc2)c(=O)[nH]c1=O	ALR inh 86.5
O=C(O)c1ccc(S(=O)(=O)N2CCc3ccccc3C2)cc1	none
Cc1cc(=O)[nH]c(SCC(=O)Nc2nc3c(s2)CCCC3)n1	ALR inh 99
CCN(CC)S(=O)(=O)c1ccc(N2CCCC2)c(NC(=O)C2CCCCC2)c1	CAL PDZ FP-2 40.5 (no result: DYRK1A inh)
CCCc1ccc(-c2c(C)sc(N)c2C#N)cc1	ALR inh 91.7
O=C(CCC(=O)Nc1ccc(F)cc1)N/N=C/c1c[nH]c2ccccc12	none (no result: ALR inh)
CCOC(=O)c1nn(-c2ccc(C)c(C)c2)c(=O)c(C#N)c1C	none
CCC(C)NCCOCCOc1ccc(C)cc1Br (stereo not drawn)	none
O=C(c1ccc(-c2ccc([N+](=O)[O-])cc2)o1)N1CCCCC1	none
O=C(Nc1cccc(C(=O)N2CCOCC2)c1)c1ccccc1	none
CCOC(=O)C1=NOC(CNC(=O)c2c(-c3ccccc3Cl)noc2C)C1 (stereo not drawn)	none
CNS(=O)(=O)c1ccc(CNC[C@H]2O[C@@H](n3cnc(C(N)=O)n3)[C@H](O)[C@@H]2O)cc1	none (no result: ALR inh, DYRK1A inh)
CCCCN1C(=N)N([C@@H](CCC)CN2CCC[C@H]2CN2C(N)=NC[C@H]2C(C)C)C[C@H]1[C@H](C)CC	none (no result: ALR inh)
c1ccc2c(c1)OCCc1c-2[nH]c2ccccc12	ALR inh 96
COc1ccc(NC2CCCN(C(=O)c3ccc4[nH]c(C)c(C)c4c3)C2)cc1OC (stereo not drawn)	ALR inh 99 (no result: DYRK1A inh)
O=C1NC(=Nc2ccc(F)cc2)CS1	none
C=CCn1c(N)c(C(=O)NCC2CCCO2)sc1=S (stereo not drawn)	ALR inh 99
CCOC(=O)Cc1cnc(NC(=O)CSc2nc(C)c(CC)c(=O)[nH]2)s1	ALR inh 99.1 (no result: CAL PDZ FP-1)
COc1ccc(-c2nc(SCC(=O)N(CC(C)C)c3c(N)n(Cc4ccccc4)c(=O)[nH]c3=O)n[nH]2)cc1	none
Cc1ccc(F)cc1NC(=O)CSCc1nc2sc(C)c(C)c2c(=O)[nH]1	ALR inh 97 (no result: Rtt109 HAT inh)
NC(=O)C1CCN(C(=O)C2CCN(C(=O)Nc3ccccc3)CC2)CC1	none (no result: ALR inh)
CCOC(=O)c1c(C)[nH]c(C(=O)OCC(=O)NCc2ccc(OC)c(OC)c2)c1C	none (no result: DYRK1A inh)
CCCc1cc(=O)[nH]c(SCC(=O)Nc2sc3c(c2C#N)CCC(C)C3)n1 (stereo not drawn)	ALR inh 89.3 (no result: DYRK1A inh)
COc1ccc(/C=N/NC(=O)c2cc[n+]([O-])cc2)cc1O	ALR inh 99 (no result: CAL PDZ FP-2)
O=C(NCC1CCCO1)c1ccc2c(c1)N(Cc1ccccc1)CCS2 (stereo not drawn)	ALR inh 99 (no result: CAL PDZ FP-2)
O=C(O)c1cccc(-n2nnnc2SCc2ccccc2Cl)c1	none
COc1cccc(CNC(=O)CCC2CCCN(C(=O)c3cc(C4CC4)[nH]n3)C2)c1 (stereo not drawn)	none (no result: Rtt109 HAT inh)
COc1ccc(/C=N/NC(=O)c2ccc3nc[nH]c3c2)c(OC)c1OC	none (no result: CAL PDZ FP-2)
Cc1cc(C)n(CC(=O)N2CCCC(C(=O)c3cccc(OC(C)C)c3)C2)n1 (stereo not drawn)	none
